Screening data from PubChem BioAssay.
A selection: hits, their analogues and other compounds. The true share with any hit is near 2.8%.
EP2 mod: EP2 receptor modulators, cAMP readout, primary screen, cell-based, HTRF cAMP, PGE2 stimulation | Prostaglandin E2 receptor EP2 subtype (Homo sapiens), P43116 | EP2-expressing cells, cAMP HTRF FRET, PGE2 co-stimulation | induction, % at 25 µM | 260,000 compounds, 0.83% hits | AID 940, 2007;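 active = compounds whose cAMP rise, as percent of the full-agonist control response, exceeds 60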;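 note: rat C6 glioma line stably carrying human EP2 under a CMV promoter; the protocol text gives 20 µM as final concentration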
NPY-Y1 antag: NPY-Y1 receptor antagonists, primary screen, cell-based; AID 1040, 2008; Neuropeptide Y receptor type 1 (Homo sapiens), P25929; 200,000 compounds, 1% hits; inhibition, % at 3.6 µM; HEK293-CNG Y1 cells, membrane potential fluorescence; NPY at EC95, then isoproterenol;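 active = inhibition above the campaign mean inhibition of all tested compounds plus 3 SD, cut at about 20% in these data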
Target sequence (P25929 whole entry, looked up): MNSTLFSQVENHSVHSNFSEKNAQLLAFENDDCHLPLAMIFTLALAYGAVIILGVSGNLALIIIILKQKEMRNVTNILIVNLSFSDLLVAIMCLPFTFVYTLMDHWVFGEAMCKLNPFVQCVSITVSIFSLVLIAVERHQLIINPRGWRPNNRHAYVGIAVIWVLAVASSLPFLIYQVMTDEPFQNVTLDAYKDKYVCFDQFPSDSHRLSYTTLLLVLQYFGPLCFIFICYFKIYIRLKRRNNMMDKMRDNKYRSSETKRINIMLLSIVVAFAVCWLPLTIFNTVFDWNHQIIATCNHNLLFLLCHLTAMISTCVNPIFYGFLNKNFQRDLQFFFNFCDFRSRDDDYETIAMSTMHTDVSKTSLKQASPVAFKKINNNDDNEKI
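material = HEK293 cells with Y1 receptor plus CNG channel | also added = NPY 25 nM then isoproterenol 1 µM plus Ro 20-1724 25 µM | schedule = dye 3 h, compound 60 min room temperature, stimulation 45 min | measured by = membrane potential fluorescence | benchmarks = high control isoproterenol alone, low control NPY with isoproterenol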
NPY-Y2 antag: NPY-Y2 receptor antagonists, primary screen, cell-based; Neuropeptide Y receptor type 2 (Homo sapiens), P49146; NPY-Y2 expressing cells, antagonist mode; inhibition, % at 2.7 µM; 140,000 compounds, 0.99% hits
NPY-Y2 PAM-ag: NPY-Y2 potentiators or agonists, primary screen, cell-based; Neuropeptide Y receptor type 2 (Homo sapiens), P49146; cells expressing NPY-Y2, potentiator/agonist read-out; activation, % at 3.6 µM; 220,000 compounds, 0.45% hits; AID 1359, 2008; in the data active = activation above about 27%;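 note: cells stimulated with NPY near EC25 plus isoproterenol at EC100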
PGE2 EP2 inh: human EP2 receptor antagonists, primary screen, TR-FRET cAMP, C6 glioma cells; C6 glioma cells expressing human EP2; cells stimulated with saturating PGE2; inhibition, % at 25 µM; 260,000 compounds, 0.52% hits; Prostaglandin E2 receptor EP2 subtype (Homo sapiens), P43116;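 active = percent inhibition above 40 after rounding to a whole number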;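 note: rat C6 glioma host cells with rolipram phosphodiesterase inhibitor present; the protocol text gives 20 µM as final concentration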
NPY-Y1 PAM-ag: NPY-Y1 receptor potentiators or agonists, primary screen, cell-based. NPY-Y1 expressing cells, potentiator/agonist activation. activation, % at 3.6 µM. 220,000 compounds, 0.37% hits. AID 1304, 2008; in the data active = activation above about 33%, passing the limit was not always enough;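 note: cells stimulated with NPY at EC10 then isoproterenol at EC100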
NPY1 antag conf: NPY-Y1 receptor antagonists, retest of hits, confirmation, HEK293-CNG cells, membrane potential fluorescence, triplicate; 1,200 compounds, 21% hits; shares compounds with NPY-Y1 antag; cAMP; NPY challenge against isoproterenol-raised cAMP; inhibition, % at 3.6 µM; in the data active = inhibition above about 20%
NPY-Y2 antag ct: NPY-Y2 receptor antagonists, selectivity check, confirmation, counter-screen for NPY-Y1 antagonist project, HEK293-CNG cells, membrane potential fluorescence, triplicate; shares compounds with NPY-Y1 antag; antagonism; cells given NPY, then isoproterenol; inhibition, % at 3.6 µM; 1,200 compounds, 28% hits; AID 1255, 2008
NPY-Y2 confirm: NPY-Y2 potentiators or agonists, confirmation, cell-based. activation, % at 3.6 µM. shares compounds with NPY-Y2 PAM-ag. cell-based NPY-Y2 potentiator/agonist assay. AID 1539, 2009. 450 compounds, 20% hits; in the data active = activation above about 33%
NPY-Y1 counter: NPY-Y1 potentiators or agonists, counter-screen for NPY-Y2 potentiator project, cell-based, fluorescence. Y1 HEK293-CNG cells, membrane potential fluorescence. shares compounds with NPY-Y2 PAM-ag. 450 compounds, 20% hits. activation, % at 3.6 µM; in the data active = activation above about 45%;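 note: cells stimulated with submaximal NPY then isoproterenol with phosphodiesterase inhibitor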
NPY-Y1 ag 2: NPY-Y1 direct agonists, selectivity assay for NPY-Y2 potentiator project, cell-based, fluorescence; shares compounds with NPY-Y2 PAM-ag; 450 compounds, 37% hits; activation, % at 3.6 µM; AID 1702, 2009; HEK293 Y1-CNGC, membrane potential fluorescence, agonism;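 active = activation above the mean of DMSO-only control wells plus 3 SD, cut at about 18% in these data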;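 note: cells stimulated with 1 µM isoproterenol plus the PDE inhibitor Ro 20-1724; Y1 agonists lower the membrane potential dye signal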
CNGC inh: CNGC cAMP sensor activity inhibitors, counter-screen for NPY-Y2 potentiator project, cell-based, HEK293-CNG parental, membrane potential fluorescence; shares compounds with NPY-Y2 PAM-ag; isoproterenol cAMP; inhibition, % at 3.6 µM; 450 compounds, 32% hits; AID 1703, 2009;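 active = inhibition above the control-well mean plus 3 SD of those wells, cut at about 22% in these data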
Y2 agonist ctr: NPY-Y2 direct agonists, counter-screen for NPY-Y2 potentiator project, cell-based, fluorescence; shares compounds with NPY-Y2 PAM-ag; HEK293 Y2/CNGC cells, membrane potential fluorescence, agonist mode; 450 compounds, 56% hits; activation, % at 3.6 µM;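 active = activation above the mean of solvent-only control wells plus 3 SD, cut at about 10% in these data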;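 note: cells stimulated by isoproterenol with no NPY added so direct agonism is tested; agonism lowers probe fluorescence through less cAMP and CNG channel opening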
Hits are given with their value; – = inactive; · = no result given. Cut-off read from the data, not from the text of the source, unless noted: active = inhibition above about 17%; inactive = the rest.

SMILES | EP2 mod | NPY-Y1 antag | NPY-Y2 antag | NPY-Y2 PAM-ag | PGE2 EP2 inh | NPY-Y1 PAM-ag | NPY1 antag conf | NPY-Y2 antag ct | others
CCCSc1ncc(CN2C3CCC2CC(O)(c2ccc(OC)cc2)C3)cn1 (centres undefined) | – | · | · | · | – | · | · | ·
CN1CCC(N(C)c2nc(-c3ccc([N+](=O)[O-])cc3)nc3ccccc23)CC1 | – | – | – | – | · | – | · | ·
Clc1ccc(CSC(Cn2ccnc2)c2ccc(Cl)cc2Cl)cc1 (centres undefined) | – | – | – | – | – | – | · | ·
Fc1ccccc1CNC1CN2CCC1CC2 (centres undefined) | – | – | · | – | – | – | · | ·
CCOc1cc(C2NCc3ccccc3-n3cccc32)ccc1O (centres undefined) | – | 22 | – | – | · | – | – | –
O=C1NC(=O)N(Cc2ccccc2Cl)C(=O)/C1=C/c1cccs1 | – | – | · | – | – | – | · | ·
CCCCc1nc2ccccc2c(=O)n1-c1ccccc1[N+](=O)[O-] | – | – | – | – | – | – | · | ·
COc1cccc(NP(=O)(Oc2ccccc2)Oc2ccccc2)c1 | – | 22 | – | – | – | – | – | –
Cc1ccsc1C(=O)C1CCCN(Cc2cccn2-c2ccccn2)C1 (centres undefined) | – | 29 | · | – | – | – | 21 | 24
CCOC(=O)C1(CCc2ccccc2)CCN(C2CCSCC2)CC1 | – | 23 | · | – | – | – | – | –
CN(C)C(Cc1ccccc1)C(=O)c1ccc(-c2ccccc2)cc1 (centres undefined) | – | 27 | – | – | – | – | – | –
CCCSc1ncc(CN2C3CCC2CC(O)(c2ccc(F)cc2)C3)cn1 (centres undefined) | – | · | · | · | – | · | · | ·
CCC(CC)N1CCN(C(=O)COc2ccc(OC)cc2)CC1 | – | · | · | · | – | · | · | ·
CN(CC1COc2ccccc2O1)c1nc(-c2cccnc2)nc2ccccc12 (centres undefined) | – | 22 | – | – | – | – | – | –
COc1cccc(C(=O)C2CCCN(Cc3ccc4nonc4c3)C2)c1 (centres undefined) | – | 29 | · | – | – | – | – | –
Cc1ccccc1C(O)(Cc1ccccc1)C1CN2CCC1CC2 (centres undefined) | – | 21 | – | – | – | – | – | –
CCCc1nc2ccccc2c(=O)n1-c1ccc(Cl)cc1 | – | · | · | · | – | · | · | ·
O=c1[nH]c(=O)n(-c2cccc3ccccc23)c(O)c1/C=N/N1CCCCC1c1cccnc1 (centres undefined) | – | 25 | – | – | – | – | – | –
COc1cccc(C2(O)CCN(CCNC(=O)c3c(C)noc3C)CC2)c1 | – | · | · | · | – | · | · | ·
COc1ccc2ccc(O)c(CN3CC=C(c4ccccc4)CC3)c2c1 | – | 23 | · | – | – | – | – | 24
C#CCOc1cccc(CN2C3CCC2CC(O)(c2cccc(F)c2)C3)c1 (centres undefined) | – | · | · | · | – | · | · | ·
CN(C)c1ccc(-[n+]2c(-c3ccccc3)cc(-c3ccccc3)cc2-c2ccccc2)cc1 | – | 50 | · | 51 | – | – | 35 | 18 | NPY-Y2 confirm=–;NPY-Y1 counter=–;NPY-Y1 ag 2=–;CNGC inh=–;Y2 agonist ctr=12
Cc1cc(NCCN)nc2ccccc12 | – | 21 | – | – | – | – | – | –
Cc1ccsc1C(=O)C1CCCN(Cc2ccccc2O)C1 (centres undefined) | – | – | · | – | – | – | · | ·
